Measured values as given in ChEMBL document CHEMBL4819043, “1,3-Benzodioxole-based fibrate derivatives as potential hypolipidemic and hepatoprotective agents” (2021).
Values belong to the molecule of their own block, whether it stands above or below them. The source made the active and inactive calls. The rule behind the calls is not given here.

Columns and labels:
Mus musculus [1] = assay: Hypolipidemic activity in KM mouse model of Triton WR 1339-induced hyperlipidemia assessed as reduction in serum TG level at 0.362 mmol/Kg, IG administered for 1 week and measured on day 7; format: functional, organism-based; details: time 1.0 weeks
Mus musculus [2] = assay: Hypolipidemic activity in KM mouse model of Triton WR 1339-induced hyperlipidemia assessed as reduction in serum TC level at 0.362 mmol/Kg, IG administered for 1 week and measured on day 7; format: functional, organism-based; details: time 1.0 weeks
Mus musculus [3] = assay: Hypolipidemic activity in KM mouse model of Triton WR 1339-induced hyperlipidemia assessed as reduction in serum MDA level at 0.362 mmol/Kg, IG administered for 1 week and measured on day 7; format: functional, organism-based; details: time 1.0 weeks
Mus musculus [4] = assay: Hypolipidemic activity in KM mouse model of Triton WR 1339-induced hyperlipidemia assessed as reduction in serum TG level at 0.121 mmol/Kg, IG administered for 1 week and measured on day 7 relative to control; format: functional; parameters: scale not given: the % may be the effect or the level left; details: time 1 weeks
Mus musculus [5] = assay: Hypolipidemic activity in KM mouse model of Triton WR 1339-induced hyperlipidemia assessed as reduction in serum TG level at 0.362 mmol/Kg, IG administered for 1 week and measured on day 7 relative to control; format: functional; parameters: scale not given: the % may be the effect or the level left; details: time 1 weeks
Mus musculus [6] = assay: Hypolipidemic activity in KM mouse model of Triton WR 1339-induced hyperlipidemia assessed as reduction in serum TG level at 1.086 mmol/Kg, IG administered for 1 week and measured on day 7 relative to control; format: functional; parameters: scale not given: the % may be the effect or the level left; details: time 1 weeks
Mus musculus [7] = assay: Hypolipidemic activity in KM mouse model of Triton WR 1339-induced hyperlipidemia assessed as reduction in serum TC level at 0.121 mmol/Kg, IG administered for 1 week and measured on day 7 relative to control; format: functional; parameters: scale not given: the % may be the effect or the level left; details: time 1 weeks
Mus musculus [8] = assay: Hypolipidemic activity in KM mouse model of Triton WR 1339-induced hyperlipidemia assessed as reduction in serum TC level at 0.362 mmol/Kg, IG administered for 1 week and measured on day 7 relative to control; format: functional; parameters: scale not given: the % may be the effect or the level left; details: time 1 weeks
Mus musculus [9] = assay: Hypolipidemic activity in KM mouse model of Triton WR 1339-induced hyperlipidemia assessed as reduction in serum TC level at 1.086 mmol/Kg, IG administered for 1 week and measured on day 7 relative to control; format: functional; parameters: scale not given: the % may be the effect or the level left; details: time 1 weeks
Mus musculus [10] = assay: Hypolipidemic activity in KM mouse model of Triton WR 1339-induced hyperlipidemia assessed as reduction in serum TG level administered IG for 1 week and measured on day 7; format: functional, organism-based; details: time 1.0 weeks
Mus musculus [11] = assay: Hypolipidemic activity in KM mouse model of Triton WR 1339-induced hyperlipidemia assessed as reduction in serum TC level administered IG for 1 week and measured on day 7 relative to control; format: functional, organism-based; details: time 1.0 weeks
Mus musculus [12] = assay: Hypolipidemic activity in mouse model of HFD-induced hyperlipidemia assessed as reduction in serum TG level at 67 mg/kg, IG; format: functional, organism-based
Procedure, shortened: (§1)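 Mice with high-fat-diet-induced hyperlipidemia, given 67 or 13 mg/kg intragastrically. Serum was assayed for TC, TG, HDL-C and LDL-C, for SOD, GSH-PX and MDA, for IL-6 and TNF-α, and for AST and ALT. Values were compared with the model group. n = 12 per group; mean ± SEM.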

Mus musculus [13] = assay: Hypolipidemic activity in mouse model of HFD-induced hyperlipidemia assessed as reduction in serum LDL-C level at 67 mg/kg, IG; format: functional, organism-based; procedure, shortened: as §1
Mus musculus [14] = assay: Hypolipidemic activity in mouse model of HFD-induced hyperlipidemia assessed as reduction in serum TC level at 67 mg/kg, IG; format: functional, organism-based; procedure, shortened: as §1
Mus musculus [15] = assay: Antioxidant activity in mouse model of HFD-induced hyperlipidemia assessed as increase in SOD level at 67 mg/kg, IG; format: functional, organism-based; procedure, shortened: as §1
Mus musculus [16] = assay: Antioxidant activity in mouse model of HFD-induced hyperlipidemia assessed as increase in GSH-PX level at 67 mg/kg, IG; format: functional, organism-based; procedure, shortened: as §1
Mus musculus [17] = assay: Antioxidant activity in mouse model of HFD-induced hyperlipidemia assessed as decrease in MDA level at 67 mg/kg, IG; format: functional, organism-based; procedure, shortened: as §1
Mus musculus [18] = assay: Antiinflammatory activity against mouse model of HFD-induced hyperlipidemia assessed as decrease in TNF-alpha level at 67 mg/kg, IG; format: functional, organism-based; procedure, shortened: as §1
Mus musculus [19] = assay: Antiinflammatory activity against mouse model of HFD-induced hyperlipidemia assessed as decrease in IL-6 level at 67 mg/kg, IG; format: functional, organism-based; procedure, shortened: as §1
Mus musculus [20] = assay: Hepatoprotective activity against mouse model of HFD-induced hyperlipidemia assessed as decrease in AST level at 67 mg/kg, IG; format: functional, organism-based; procedure, shortened: as §1
Mus musculus [21] = assay: Hepatoprotective activity against mouse model of HFD-induced hyperlipidemia assessed as decrease in ALT level at 67 mg/kg, IG; format: functional, organism-based; procedure, shortened: as §1
Mus musculus [22] = assay: Hypolipidemic activity in mouse model of HFD-induced hyperlipidemia assessed as reduction in number of lipid droplets in liver at 67 mg/kg, IG by oil red-O staining based assay; format: functional, organism-based
Procedure, shortened: (§2)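 Livers from mice with high-fat-diet-induced hyperlipidemia, dosed intragastrically at 67 or 13 mg/kg. Liver sections were stained for lipid (oil red O; Sudan III with hematoxylin, 100×), and relative hepatic lipid accumulation was quantified. Mean of six independent experiments ± SEM, compared with the model group.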

Mus musculus [23] = assay: Upregulation of PPAR-alpha expression in mouse model of HFD-induced hyperlipidemia at 67 mg/kg, IG by Western blot analysis; format: functional, organism-based
Procedure, shortened: (§3)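 Hepatic PPAR-α expression measured in liver tissue of mice with high-fat-diet-induced hyperlipidemia, dosed intragastrically at 67 or 13 mg/kg. Compared with the model group. n = 6; mean ± SEM.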

Mus musculus [24] = assay: Hypolipidemic activity in mouse model of HFD-induced hyperlipidemia assessed as increase in serum HDL-C level at 67 mg/kg, IG relative to control; format: functional; procedure, shortened: as §1
Mus musculus [25] = assay: Hypolipidemic activity in mouse model of HFD-induced hyperlipidemia assessed as reduction in serum TG level at 13 mg/kg, IG; format: functional, organism-based; procedure, shortened: as §1
Mus musculus [26] = assay: Hypolipidemic activity in mouse model of HFD-induced hyperlipidemia assessed as reduction in serum LDL-C level at 13 mg/kg, IG; format: functional, organism-based; procedure, shortened: as §1
Mus musculus [27] = assay: Hypolipidemic activity in mouse model of HFD-induced hyperlipidemia assessed as reduction in serum TC level at 13 mg/kg, IG; format: functional, organism-based; procedure, shortened: as §1
Mus musculus [28] = assay: Antioxidant activity in mouse model of HFD-induced hyperlipidemia assessed as increase in GSH-PX level at 13 mg/kg, IG; format: functional, organism-based; procedure, shortened: as §1
Mus musculus [29] = assay: Antioxidant activity in mouse model of HFD-induced hyperlipidemia assessed as decrease in MDA level at 13 mg/kg, IG; format: functional, organism-based; procedure, shortened: as §1
Mus musculus [30] = assay: Hepatoprotective activity against mouse model of HFD-induced hyperlipidemia assessed as decrease in AST level at 13 mg/kg, IG; format: functional, organism-based; procedure, shortened: as §1
Mus musculus [31] = assay: Hepatoprotective activity against mouse model of HFD-induced hyperlipidemia assessed as decrease in ALT level at 13 mg/kg, IG; format: functional, organism-based; procedure, shortened: as §1
Mus musculus [32] = assay: Hypolipidemic activity in mouse model of HFD-induced hyperlipidemia assessed as reduction in number of lipid droplets in liver at 13 mg/kg, IG by oil red-O staining based assay; format: functional, organism-based; procedure, shortened: as §2
Mus musculus [33] = assay: Upregulation of PPAR-alpha expression in mouse model of HFD-induced hyperlipidemia at 13 mg/kg, IG by Western blot analysis; format: functional, organism-based; procedure, shortened: as §3
Mus musculus [34] = assay: Hypolipidemic activity in mouse model of HFD-induced hyperlipidemia assessed as increase in serum HDL-C level at 13 mg/kg, IG relative to control; format: functional; procedure, shortened: as §1

SMILES: O=C(O)CCCCOc1ccc2c(c1)OCO2
Activity (Mus musculus [1]): Active | Activity (Mus musculus [2]): Active

SMILES: O=C(O)COc1ccc2c(c1)OCO2
Activity (Mus musculus [1]): Active

SMILES: CCOC(=O)CCCCCOc1ccc2c(c1)OCO2
Activity (Mus musculus [1]): Active | Activity (Mus musculus [2]): Active

SMILES: CC(C)OC(=O)C(C)(C)Oc1ccc(C(=O)c2ccc(Cl)cc2)cc1 [FENOFIBRATE]
Activity (Mus musculus [25]): Active | Activity (Mus musculus [26]): Active | Activity (Mus musculus [27]): inactive | Activity (Mus musculus [28]): Active | Activity (Mus musculus [29]): inactive | Activity (Mus musculus [30]): inactive | Activity (Mus musculus [31]): inactive | Activity (Mus musculus [32]): Active | Activity (Mus musculus [33]): Active | Activity (Mus musculus [34]): 20%

SMILES: CCOC(=O)CCCOc1ccc2c(c1)OCO2
Activity (Mus musculus [1]): Active | Activity (Mus musculus [2]): Active

SMILES: CCOC(=O)CCCCOc1ccc2c(c1)OCO2
Activity (Mus musculus [2]): Active

SMILES: CCOC(=O)COc1ccc2c(c1)OCO2
Activity (Mus musculus [2]): Active

Continued, in another order:

Activity (Mus musculus [1]): Active | Activity (Mus musculus [2]): Active | Activity (Mus musculus [3]): Active
SMILES: O=C(CCCCOc1ccc2c(c1)OCO2)Oc1ccc2c(c1)OCO2

Activity (Mus musculus [1]): Active | Activity (Mus musculus [2]): Active
SMILES: O=C(COc1ccc2c(c1)OCO2)Oc1ccc2c(c1)OCO2

Activity (Mus musculus [1]): Active | Activity (Mus musculus [2]): Active
SMILES: O=C(O)CCCCCOc1ccc2c(c1)OCO2

Activity (Mus musculus [1]): Active | Activity (Mus musculus [2]): Active | Activity (Mus musculus [3]): Active | Activity (Mus musculus [10]): Dose-Dependent Effect | Activity (Mus musculus [11]): Dose-Dependent Effect
SMILES: O=C(CCCCCOc1ccc2c(c1)OCO2)Oc1ccc2c(c1)OCO2
Activity (Mus musculus [4]): 10.4% | Activity (Mus musculus [5]): 68.8% | Activity (Mus musculus [6]): 74.1% | Activity (Mus musculus [7]): 14.3% | Activity (Mus musculus [8]): 67.3% | Activity (Mus musculus [9]): 70.1% | Activity (Mus musculus [12]): Active | Activity (Mus musculus [13]): Active | Activity (Mus musculus [14]): Active | Activity (Mus musculus [15]): Active | Activity (Mus musculus [16]): Active | Activity (Mus musculus [17]): Active | Activity (Mus musculus [18]): Active | Activity (Mus musculus [19]): Active | Activity (Mus musculus [20]): Active | Activity (Mus musculus [21]): Active | Activity (Mus musculus [22]): Active | Activity (Mus musculus [23]): Active | Activity (Mus musculus [24]): 15%

Activity (Mus musculus [1]): Active | Activity (Mus musculus [2]): Active
SMILES: O=C(CCCOc1ccc2c(c1)OCO2)Oc1ccc2c(c1)OCO2
